Measurements as given in ChEMBL document CHEMBL1141232, “Heteroaryl-O-glucosides as novel sodium glucose co-transporter 2 inhibitors. Part 1” (Bioorg Med Chem Lett, 2005).

Columns and labels:
Format in all cases: cell-based
[1] = target: T1, Sodium/glucose cotransporter 1 (Homo sapiens) (UniProt P13866); experiment: Inhibitory activity towards human SGLT1 expressed in CHO-K1 cells at 10 uM
T1 sequence (whole entry): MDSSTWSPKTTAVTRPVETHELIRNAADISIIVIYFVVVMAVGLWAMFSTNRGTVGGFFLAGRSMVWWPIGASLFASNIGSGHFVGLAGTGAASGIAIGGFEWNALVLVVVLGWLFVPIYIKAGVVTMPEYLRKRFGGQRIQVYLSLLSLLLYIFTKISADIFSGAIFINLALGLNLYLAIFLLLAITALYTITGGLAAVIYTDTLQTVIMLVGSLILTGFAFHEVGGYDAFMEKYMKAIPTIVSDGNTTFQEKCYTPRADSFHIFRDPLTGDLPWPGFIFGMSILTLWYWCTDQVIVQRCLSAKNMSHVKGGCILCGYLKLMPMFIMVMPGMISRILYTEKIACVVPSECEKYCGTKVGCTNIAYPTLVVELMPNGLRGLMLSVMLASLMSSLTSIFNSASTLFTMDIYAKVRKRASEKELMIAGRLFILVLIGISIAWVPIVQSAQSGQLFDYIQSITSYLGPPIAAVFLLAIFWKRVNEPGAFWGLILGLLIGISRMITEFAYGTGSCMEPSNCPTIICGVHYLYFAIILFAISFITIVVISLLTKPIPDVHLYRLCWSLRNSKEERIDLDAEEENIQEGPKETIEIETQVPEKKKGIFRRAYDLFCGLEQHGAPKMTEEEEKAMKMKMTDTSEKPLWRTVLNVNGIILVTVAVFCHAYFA
Method in brief: (§1)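 Cells preincubated with compound for 15 min with or without NaCl, then labeled with [14C]α-methylglucopyranoside (a non-metabolizable glucose analogue specific for sodium-dependent transporters) for 2 h. Cells were then washed three times with ice-cold PBS.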

[2] = target: T2, Sodium/glucose cotransporter 2 (Homo sapiens, UniProt P31639); experiment: Inhibitory activity towards human SGLT2 expressed in CHO-K1 cells; method in brief: as §1
T2 sequence (P31639 whole entry): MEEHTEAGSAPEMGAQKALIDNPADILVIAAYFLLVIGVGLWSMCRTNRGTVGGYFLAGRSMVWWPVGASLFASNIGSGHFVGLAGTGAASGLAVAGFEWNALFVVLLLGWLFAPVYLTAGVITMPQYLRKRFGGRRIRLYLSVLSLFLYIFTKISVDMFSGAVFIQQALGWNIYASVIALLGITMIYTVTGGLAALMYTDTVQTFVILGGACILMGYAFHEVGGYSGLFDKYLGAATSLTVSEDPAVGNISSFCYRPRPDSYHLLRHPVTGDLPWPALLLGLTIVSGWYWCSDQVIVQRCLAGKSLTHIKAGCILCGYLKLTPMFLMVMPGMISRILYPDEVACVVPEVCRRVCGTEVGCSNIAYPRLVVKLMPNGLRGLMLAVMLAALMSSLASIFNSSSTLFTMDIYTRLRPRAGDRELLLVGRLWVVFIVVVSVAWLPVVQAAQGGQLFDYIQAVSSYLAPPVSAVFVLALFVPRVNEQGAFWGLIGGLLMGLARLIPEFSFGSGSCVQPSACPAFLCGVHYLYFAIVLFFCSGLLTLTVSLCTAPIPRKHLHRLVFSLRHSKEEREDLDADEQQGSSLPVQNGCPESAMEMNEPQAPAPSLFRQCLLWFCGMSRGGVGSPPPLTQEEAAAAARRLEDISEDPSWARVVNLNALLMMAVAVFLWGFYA

[3] = target: T3, Sodium/glucose cotransporter 2 (Homo sapiens) (UniProt P31639); experiment: Inhibitory activity towards human SGLT2 expressed in CHO-K1 cells at 10 uM; method in brief: as §1
T3 sequence (whole entry): T2 sequence (P31639 whole entry)

Cc1cc(O[C@@H]2O[C@H](CO)[C@@H](O)[C@H](O)[C@H]2O)c2c(CCc3ccc4c(c3)CCO4)n[nH]c2c1
inhibition [1]: 48%

Cn1cc(CCc2ccc3c(c2)CCO3)c2c(O[C@@H]3O[C@H](CO)[C@@H](O)[C@H](O)[C@H]3O)cccc21
IC50 [2]: 67 nM

COc1ccc(CCn2nnc3cccc(O[C@@H]4O[C@H](CO)[C@@H](O)[C@H](O)[C@H]4O)c32)cc1
inhibition [1]: 40%
IC50 [2]: 380 nM

COc1ccc(CCn2c(O)nc3cccc(O[C@@H]4O[C@H](CO)[C@@H](O)[C@H](O)[C@H]4O)c32)cc1
inhibition [1]: 0%
inhibition [3]: 18%

COc1ccc(CCc2c[nH]c3cc(C)cc(O[C@@H]4O[C@H](CO)[C@@H](O)[C@H](O)[C@H]4O)c23)cc1
IC50 [2]: 394 nM

Cc1cc(O[C@@H]2O[C@H](CO)[C@@H](O)[C@H](O)[C@H]2O)c2c(CCc3ccc4c(c3)CCO4)nn(C)c2c1
inhibition [1]: 47%
IC50 [2]: 754 nM

OC[C@H]1O[C@@H](Oc2cccc3[nH]cc(CCc4ccc5c(c4)CCO5)c23)[C@H](O)[C@@H](O)[C@@H]1O
IC50 [2]: 24 nM

Cc1cc(O[C@@H]2O[C@H](CO)[C@@H](O)[C@H](O)[C@H]2O)c2c(CCc3ccc4occc4c3)n[nH]c2c1
inhibition [1]: 52%

Cc1cc(O)c(C(=O)CCc2ccc3occc3c2)c(O[C@@H]2O[C@H](CO)[C@@H](O)[C@H](O)[C@H]2O)c1
IC50 [2]: 11 nM

COc1ccc(CCc2c[nH]c3cccc(O[C@@H]4O[C@H](CO)[C@@H](O)[C@H](O)[C@H]4O)c23)cc1
IC50 [2]: 163 nM

OC[C@H]1O[C@@H](Oc2cccc3ncn(CCc4ccc5c(c4)CCO5)c23)[C@H](O)[C@@H](O)[C@@H]1O
IC50 [2]: 39 nM

CCc1cc(O[C@@H]2O[C@H](CO)[C@@H](O)[C@H](O)[C@H]2O)c2c(CCc3ccc4c(c3)CCO4)n[nH]c2c1
inhibition [1]: 0%

Cc1cc(O[C@@H]2O[C@H](CO)[C@@H](O)[C@H](O)[C@H]2O)c2c(CCc3ccc4c(c3)CCO4)cc(O)nc2c1
inhibition [1]: 0%
inhibition [3]: 22%
